Screening results: PubChem BioAssay, NMMLSC
Arr AP2 block: inhibitors of beta-arrestin/AP2 binding, primary screen, biochemical, GPCR trafficking, flow cytometry. beta-arrestin 1 C-terminal peptide binding to AP2 beta2-adaptin appendage (human). FITC-arrestin peptide / GST-AP2 beads; AP2 beta2 appendage carries R879A mutation. inhibition, % at 10 µM. 0.31% of 340,000 active. AID 504490, 2011;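 active = inhibition above a set limit, near 3 SD of compounds lacking own fluorescence, cut at about 54% in these data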;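 also: plate controls were DMSO wells for no effect and 5 µM unlabelled arrestin peptide for full effect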
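System: GST-AP2 R879A bound to glutathione beads, E. coli-expressed. Also added: 50 nM FITC-arrestin peptide. Schedule: compound with beads 12 min RT, then probe 1 h RT. Signal: bead flow cytometry, FITC channel. Read-out basis: percent response.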
MEKK2mut PB1 HTS: MEK5 binding signal on mutant MEKK2 PB1, primary screen, biochemical, multiplex bead flow cytometry, Alexa488-MEK5; Alexa488-MEK5 binding to MEKK2 mutant; percent response, % at 10 µM; 0.35% of 290,000 active; AID 1530, 2009; in the data active = percent response above about 24%, passing the limit was not always enough
MEKK3 PB1 HTS: modulators of MEKK3-MEK5 PB1 binding, primary screen, biochemical, wildtype MEKK3, multiplex bead flow cytometry, Alexa488-MEK5; Mitogen-activated protein kinase kinase kinase 3 (Homo sapiens), Q99759; bead-based flow cytometry, Alexa488-MEK5 binding to MEKK3; actives lie on both sides; 0 = blocked by unlabeled MEK5, 100 = vehicle; binding response (% of control), % at 10 µM; 1.4% of 290,000 active; AID 1529, 2009;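 active = binding response more than 3 SD above or below the average of its plate-row segment, actives on both sides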;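 also: Alexa488 bead fluorescence after subtracting the streptavidin-only scavenger bead signal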
Target sequence (Q99759 whole entry, looked up): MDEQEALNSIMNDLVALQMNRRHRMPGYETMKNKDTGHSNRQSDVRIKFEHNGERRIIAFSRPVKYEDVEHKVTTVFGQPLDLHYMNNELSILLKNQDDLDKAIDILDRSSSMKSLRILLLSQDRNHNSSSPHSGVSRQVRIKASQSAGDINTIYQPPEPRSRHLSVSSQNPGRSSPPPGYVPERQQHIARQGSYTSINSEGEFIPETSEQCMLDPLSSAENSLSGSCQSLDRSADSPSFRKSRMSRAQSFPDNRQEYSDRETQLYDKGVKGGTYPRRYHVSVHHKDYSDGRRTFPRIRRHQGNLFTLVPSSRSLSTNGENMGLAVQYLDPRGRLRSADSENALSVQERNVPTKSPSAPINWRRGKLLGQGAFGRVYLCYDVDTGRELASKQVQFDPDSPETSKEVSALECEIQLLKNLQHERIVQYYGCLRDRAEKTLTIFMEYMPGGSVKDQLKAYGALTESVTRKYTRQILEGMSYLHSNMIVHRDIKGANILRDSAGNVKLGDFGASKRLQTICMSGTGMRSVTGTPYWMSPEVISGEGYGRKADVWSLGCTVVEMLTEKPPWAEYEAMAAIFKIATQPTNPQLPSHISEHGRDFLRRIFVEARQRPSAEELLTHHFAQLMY
MEKK2 WT-MEK5: modulators of MEK5 binding to wildtype MEKK2, primary screen, biochemical, multiplex bead flow cytometry, Alexa488-MEK5; Alexa488-MEK5 binding to MEKK2 WT; actives lie on both sides; binding response (% of control), % at 10 µM; 1.1% of 290,000 active; AID 1531, 2009; in the data active = binding response below about 67% or above about 130%
MEKK2wt confirm: modulators of MEK5 binding to wildtype MEKK2, confirmation, biochemical, single concentration, multiplex bead flow cytometry | binding response (% of control), % at 10 µM | Alexa488-MEK5 binding to MEKK2 WT; actives lie on both sides | 2.4% of 5,900 active | shares compounds with MEKK3 PB1 HTS; in the data active = binding response below about 16% or above about 210%; inactive = in between
MEKK2mut-MEK5: mutant MEKK2 PB1-MEK5 binding signal retest – biochemical, single concentration, multiplex bead flow cytometry, confirmation. Alexa488-MEK5 binding to MEKK2 mutant. percent response, % at 10 µM. shares compounds with MEKK3 PB1 HTS. 2% of 5,900 active; in the data active = percent response mostly above about 71%, no sharp cut-off; inactive = mostly below about 38%;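 also: higher means compound restores mutant binding toward wildtype level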
MEKK3-MEK5 inh: MEKK3 wild-type PB1 binding to MEK5, inhibitors, confirmation, biochemical, bead multiplex flow cytometry, single concentration, wildtype; binding response (% of control), % at 10 µM; Alexa488-MEK5 binding to MEKK3; active compounds read low; shares compounds with MEKK3 PB1 HTS; AID 1894, 2009; 1.8% of 5,900 active;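 active = binding response below 72% of control, or above a set upper limit, though filed actives all read lower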;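 also: 100% = DMSO only wells and 0% = binding blocked by excess unlabeled MEK5; lower values mean stronger disruption of MEK5 binding to MEKK3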
Active calls of the source: *; · = not tested or not shown; [ ] = another dose, or the depositor's remark. Shown are actives, neighbours in structure and some others; about 2.3% of the full set was active somewhere.

SMILES	Arr AP2 block	MEKK2mut PB1 HTS	MEKK3 PB1 HTS	MEKK2 WT-MEK5	MEKK2wt confirm	MEKK2mut-MEK5	MEKK3-MEK5 inh
F[B-](F)(F)COc1ccccc1	6.9	·	·	·	·	·	·
COc1cccc(Nc2nc3ccccc3n3nnnc23)c1	-5.1	-14.0	2.0*[inhibitor]	3.0*[inhibitor]	104.0	-1.0	100.0
Cc1cc2oc3ccc(NCCCn4ccnc4)cc3c(=O)c2cc1C	7.8	1.0	103.0	106.0	·	·	·
CCc1nc(N2CCN(C(C)=O)CC2)c2c3c(sc2n1)CC(C(C)(C)C)CC3 (stereo not given)	7.2	4.0	101.0	107.0	·	·	·
O=C(NCc1ccccc1)C(c1ccco1)N(C(=O)c1ccccn1)c1ccccc1 (stereo not given)	-5.5	0.0	101.0	104.0	·	·	·
Cc1ccc2nc(Cl)c(C3CC(c4cccs4)=NN3C(=O)CCC(=O)O)cc2c1 (stereo not given)	-3.9	-1.0	139.0*	103.0	86.0	0.0	90.0
NS(=O)(=O)c1ccc(CCNCc2cc(Cl)ccc2OCc2ccccc2)cc1	7.2	6.0	108.0	144.0*	135.0	20.0	106.0
CCC(NC(=O)Nc1cc(C)on1)(C(F)(F)F)C(F)(F)F	31.1	-3.0	94.0	92.0	·	·	·
COc1cc(OC)cc(C(=O)N2CCC(C(=O)Nc3ccc4c(c3)OCCO4)CC2)c1	-6.8	1.0	146.0*	105.0	104.0	2.0	104.0
CN1CCN(C(=O)N2c3ccccc3C=Cc3ccccc32)CC1	-2.4	-26.0	0.0*[inhibitor]	0.0*[inhibitor]	107.0	4.0	103.0
Cc1ccc(S(=O)(=O)N2CCN(S(=O)(=O)N3CCC(C)CC3)CC2)c(C)c1	8.7	5.0	101.0	97.0	·	·	·
C=C1CCN([C@@H](CC(C)C)C(=O)NCc2ccccc2)S(=O)(=O)c2ccccc21	20.1	2.0	103.0	105.0	·	·	·
Cc1ccc(NC(=O)CSc2nnnn2-c2cccnc2)c(C)c1	-13.3	3.0	97.0	103.0	·	·	·
CC(=O)c1ccc2c(c1)N(CCCN1CCC(CCO)CC1)c1ccccc1S2	16.4	·	·	·	·	·	·
Cc1ccc(S(=O)(=O)c2nc(N3CCOCC3)sc2Cl)cc1	2.9	7.0	124.0*	119.0	106.0	1.0	110.0
O=C(Nc1cccc(F)c1)C1CCN(C(=O)c2ccc(Cl)cc2)CC1	-4.3	1.0	145.0*	105.0	99.0	-6.0	97.0
O=C(NCCCN1CCCCCC1)c1ccc2c(Cl)c3c(nc2c1)CCCC3	-2.7	-1.0	107.0	160.0*	172.0	47.0	105.0
COc1cc(-c2n[nH]c(=S)n2-c2cc(C(F)(F)F)ccc2Cl)cc(OC)c1OC	-11.1	0.0	144.0*	108.0	100.0	-3.0	103.0
O=c1c2c3nc4ccccc4nc3n(/N=C/c3ccncc3)c2ncn1-c1ccccc1	·	30.0	131.0*	121.0	98.0	-3.0	102.0
C=CCSc1nc2c(c(=O)[nH]1)C(c1ccccc1)C(C#N)=C(N)O2 (stereo not given)	0.8	30.0	132.0*	108.0	98.0	-5.0	97.0
CC(=O)N1CC2(C)CN(C(C)=O)CC(C)(C1)C2	-2.8	0.0	91.0	94.0	·	·	·
Cc1ccc(OC(=O)c2cccnc2)cc1	1.8	-14.0	57.0*[inhibitor]	56.0*[inhibitor]	102.0	-1.0	106.0
CC1(OC(=O)C2CCCC2)C(=O)C=C2C=C(c3ccsc3)N(CC3CC3)C=C2C1=O (stereo not given)	10.0	4.0	106.0	85.0	·	·	·
COC(=O)N/N=C/c1cn(CCOc2ccccc2)c2ccccc12	0.5	-38.0	-1.0*[inhibitor]	-17.0*[inhibitor]	97.0	-7.0	102.0
COc1ccc(CCNC(=O)COC(=O)C2CC2)cc1OC	5.2	·	·	·	·	·	·
SMILES	Arr AP2 block	MEKK2mut PB1 HTS	MEKK3 PB1 HTS	MEKK2 WT-MEK5	MEKK2wt confirm	MEKK2mut-MEK5	MEKK3-MEK5 inh
COCCn1c(=O)[nH]c2cc(C(=O)NCCc3ccc(OC)c(OC)c3)ccc2c1=O	16.2	-3.0	93.0	91.0	·	·	·
CN(C)CCCN(C(=O)c1ccc2c(c1)CCCC2)c1nc2cc3c(cc2s1)OCO3	-6.4	23.0	103.0	154.0*	145.0	25.0	106.0
CCCc1nn2c(=O)cc(CSCC(=O)Nc3ccccc3OC)nc2s1	-14.2	-23.0	72.0	80.0	·	·	·
CC(C)c1ccccc1NC(=O)COC(=O)C1(C)CC1(Cl)Cl (stereo not given)	13.9	-12.0	92.0	83.0	·	·	·
CC(C)CCNC(=S)Nc1ccc([N+](=O)[O-])cc1	3.7	0.0	129.0*	106.0	104.0	-7.0	101.0
COc1ccc(-c2c(C(F)(F)F)nn(C)c2NC(=O)CSCC(=O)O)cc1	4.3	-13.0	107.0	112.0	·	·	·
COc1ccc(NC(=O)CN(C)CC(=O)Nc2sc3c(c2C#N)CCC3)cc1	-10.4	·	·	·	·	·	·
O=C(NCc1ccco1)c1cccs1	-14.0	-11.0	77.0*[inhibitor]	84.0	100.0	-1.0	97.0
CC(N=c1ccccn1C(=O)Nc1ccc(F)cc1)c1ccco1 (stereo not given)	40.0	-39.0	0.0*[inhibitor]	-4.0*[inhibitor]	95.0	-18.0	95.0
COc1cc(CNCc2cccs2)ccc1OCc1ccccc1	1.1	·	·	·	·	·	·
